Broadly, the IC50 is the concentration that inhibits the measured activity by half. Low values mean inhibition by little substance, high ones a need for much substance. As a reminder, the Cmax is the peak of the concentration-time curve. The term half-life denotes the time needed for the level to fall by half in the phase considered.

Each structure is given as a SMILES string. Active and inactive are the calls of the source. A value given as a limit tells only on which side of the number the result lay.

Data set [1] relates to MV4-11. The experiment in a line: Antitumor activity against human MV4-11 cells xenografted in BALB/c mouse assessed as modest tumor growth inhibition at 10 mg/kg,sc BID for 28 days. It counts as functional, organism-based. Conditions: time 28.0 day. Background: In xenograft studies the graft and the host belong to different species.
In data set [2] the test system is MV4-11. Briefly: Antitumor activity against human MV4-11 cells xenografted in BALB/c mouse assessed as tumor growth inhibition at 30 mg/kg,po QD for 28 days. Format: functional. As to conditions: MV4-11, 672 h, time 28 day, read-out: TGI. Put shortly:
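Single-agent efficacy in MV-4-11 AML mouse xenograft. Tumor volume (mm3) and percent body-weight change were tracked over the treatment days.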

Data set [3] relates to MV4-11. The experiment in a line: In vivo inhibition of BRD4 in human MV4-11 cells xenografted in BALB/c mouse assessed as reduction in cellular MYC mRNA expression level in tumor at 15 mg/kg,sc BID and measured at 4 hrs by PCR anlaysis. Format: functional, organism-based. Put shortly:
(§1)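 Pharmacodynamic study in MV-4-11 AML mouse xenograft. Dosing was 15 mg/kg subcutaneous twice daily. At 4, 8 and 12 h after the second dose, MYC mRNA was measured against vehicle, and compound levels were measured in plasma and tumor. Free plasma concentration was estimated alongside total levels.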

Data set [4] addresses T1, Peregrin (Homo sapiens, UniProt P55201).
T1 sequence (P55201 whole entry): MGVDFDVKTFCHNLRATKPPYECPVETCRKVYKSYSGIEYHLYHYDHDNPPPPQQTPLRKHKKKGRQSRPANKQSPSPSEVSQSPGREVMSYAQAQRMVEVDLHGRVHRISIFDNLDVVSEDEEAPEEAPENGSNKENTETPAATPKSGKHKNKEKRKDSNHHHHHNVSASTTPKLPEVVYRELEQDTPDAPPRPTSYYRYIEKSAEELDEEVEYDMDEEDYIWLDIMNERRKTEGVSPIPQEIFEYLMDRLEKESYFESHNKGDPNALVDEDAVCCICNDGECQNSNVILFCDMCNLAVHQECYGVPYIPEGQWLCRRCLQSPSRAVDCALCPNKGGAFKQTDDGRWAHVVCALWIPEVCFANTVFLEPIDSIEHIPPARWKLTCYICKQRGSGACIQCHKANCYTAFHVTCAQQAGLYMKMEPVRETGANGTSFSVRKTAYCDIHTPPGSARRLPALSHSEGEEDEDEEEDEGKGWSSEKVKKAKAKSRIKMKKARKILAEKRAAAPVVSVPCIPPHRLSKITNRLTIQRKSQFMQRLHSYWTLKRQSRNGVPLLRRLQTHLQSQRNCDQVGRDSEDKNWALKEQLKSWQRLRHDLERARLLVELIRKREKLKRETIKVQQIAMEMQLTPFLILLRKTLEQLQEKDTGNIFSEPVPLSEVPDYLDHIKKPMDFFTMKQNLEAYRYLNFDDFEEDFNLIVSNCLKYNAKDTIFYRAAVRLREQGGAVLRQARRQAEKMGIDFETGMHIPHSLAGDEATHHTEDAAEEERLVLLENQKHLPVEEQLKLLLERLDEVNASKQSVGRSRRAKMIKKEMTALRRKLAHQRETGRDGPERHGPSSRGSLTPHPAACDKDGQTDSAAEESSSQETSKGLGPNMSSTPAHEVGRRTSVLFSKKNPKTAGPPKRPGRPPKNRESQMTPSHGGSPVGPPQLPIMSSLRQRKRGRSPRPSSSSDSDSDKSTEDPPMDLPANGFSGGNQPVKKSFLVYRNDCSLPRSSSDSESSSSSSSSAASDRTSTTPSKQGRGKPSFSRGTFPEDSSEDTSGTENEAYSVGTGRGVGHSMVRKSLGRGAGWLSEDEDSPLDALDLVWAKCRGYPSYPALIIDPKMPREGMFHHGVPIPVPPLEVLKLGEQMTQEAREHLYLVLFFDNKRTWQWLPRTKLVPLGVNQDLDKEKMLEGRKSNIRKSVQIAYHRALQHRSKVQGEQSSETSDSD
The experiment in a line: Displacement of biotinylated JQ1 from BRPF1 bromodomain (unknown origin) incubated for 20 mins by AlphaLISA assay. (In general: Alpha assays give light when donor and acceptor beads are brought close together.)

A short description of data set [5]: Cmax in human patient with progression lymphoma at 300 mg,po QD consecutively for 14 days. It counts as ADME. Set-up: time 14 day, dose 300 mg, route po. As to conditions: in vivo. The essentials:
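Phase I trial in patients with hematologic malignancies, oral dosing once daily with escalating cohorts; values are from the 300 mg dose on day 14. AUC0-24 was taken as exposure over 24 h. Apparent clearance was calculated as Dose/AUC0-24.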

Data set [6] concerns the target Histone acetyltransferase KAT2B (Homo sapiens, UniProt Q92831). Briefly: Binding affinity to PCAF bromodomain (unknown origin) incubated for 60 mins by TR-FRET assay. On the technique in general: Time-resolved FRET reads energy transfer from a long-lived donor to a nearby acceptor.
Data set [7] concerns MV4-11. The experiment in a line: In vivo inhibition of BRD4 in human MV4-11 cells xenografted in BALB/c mouse assessed as reduction in cellular MYC mRNA expression level in tumor at 15 mg/kg,sc BID and measured for 8 to 12 hrs by PCR anlaysis. Format: functional, organism-based. Conditions: time 8-12 hrs. The essentials: as §1
Data set [8] can be described thus: Cmax in rat at 5 mg/kg,po. It counts as ADME, organism-based. Set-up: dose 5 mg/kg, route po. As to conditions: in vivo.
Data set [9] has as its target T2, Bromodomain-containing protein 9 (Homo sapiens, UniProt Q9H8M2).
T2 sequence (Q9H8M2 whole entry): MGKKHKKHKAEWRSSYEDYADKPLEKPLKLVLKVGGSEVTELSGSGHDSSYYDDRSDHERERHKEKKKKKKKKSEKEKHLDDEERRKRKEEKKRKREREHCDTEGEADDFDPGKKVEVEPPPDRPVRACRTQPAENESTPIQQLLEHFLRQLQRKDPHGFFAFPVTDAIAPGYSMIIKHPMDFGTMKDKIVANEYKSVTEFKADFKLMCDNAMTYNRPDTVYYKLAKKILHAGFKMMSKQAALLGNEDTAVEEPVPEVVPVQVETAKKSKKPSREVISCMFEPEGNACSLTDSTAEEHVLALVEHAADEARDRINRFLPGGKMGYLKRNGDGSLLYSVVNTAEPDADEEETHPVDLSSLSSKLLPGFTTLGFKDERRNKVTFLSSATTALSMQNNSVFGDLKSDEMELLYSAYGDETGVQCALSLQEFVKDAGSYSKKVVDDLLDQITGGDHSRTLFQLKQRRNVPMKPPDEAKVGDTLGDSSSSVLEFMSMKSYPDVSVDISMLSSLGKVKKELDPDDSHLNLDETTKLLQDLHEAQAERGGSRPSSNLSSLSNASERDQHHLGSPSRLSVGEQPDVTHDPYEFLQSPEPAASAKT
The experiment in a line: Displacement of biotinylated JQ1 from BRD9 bromodomain (unknown origin) incubated for 20 mins by AlphaLISA assay.

Data set [10] in a line: Half life in human patient with progression lymphoma at 300 mg,po QD consecutively for 14 days. It counts as ADME. As to conditions: in vivo, time 14 day.
Data set [11] in a line: Toxicity in rat assessed as hypocellularity of bone marrow with associated anemia and thrombocytopenia at 2 to 20 mg/kg,po QD consecutive for 14 days followed by 2 weeks recovery period. Format: organism-based. Conditions: in vivo, 336 h, dose 2-20 mg/kg, time 14 day. Put shortly: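 Oral suspension given once daily for 14 consecutive days (rat 2, 6, 20 mg/kg; dog 2, 4, 6 mg/kg) in dose range-finding and GLP repeat-dose studies, GLP arms with an added 2-week recovery period; histopathology and clinical pathology findings recorded.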

The target in data set [12] is CREB-binding protein (Homo sapiens, UniProt Q92793). The experiment in a line: Binding affinity to CBP bromodomain (unknown origin) incubated for 60 mins by TR-FRET assay.
A short description of data set [13]: Unbound AUC in dog at 2.5 mg/kg,po. Format: ADME, organism-based, Canis lupus familiaris. Conditions: in vivo.

Chain of CREB-binding protein (Q92793 whole entry): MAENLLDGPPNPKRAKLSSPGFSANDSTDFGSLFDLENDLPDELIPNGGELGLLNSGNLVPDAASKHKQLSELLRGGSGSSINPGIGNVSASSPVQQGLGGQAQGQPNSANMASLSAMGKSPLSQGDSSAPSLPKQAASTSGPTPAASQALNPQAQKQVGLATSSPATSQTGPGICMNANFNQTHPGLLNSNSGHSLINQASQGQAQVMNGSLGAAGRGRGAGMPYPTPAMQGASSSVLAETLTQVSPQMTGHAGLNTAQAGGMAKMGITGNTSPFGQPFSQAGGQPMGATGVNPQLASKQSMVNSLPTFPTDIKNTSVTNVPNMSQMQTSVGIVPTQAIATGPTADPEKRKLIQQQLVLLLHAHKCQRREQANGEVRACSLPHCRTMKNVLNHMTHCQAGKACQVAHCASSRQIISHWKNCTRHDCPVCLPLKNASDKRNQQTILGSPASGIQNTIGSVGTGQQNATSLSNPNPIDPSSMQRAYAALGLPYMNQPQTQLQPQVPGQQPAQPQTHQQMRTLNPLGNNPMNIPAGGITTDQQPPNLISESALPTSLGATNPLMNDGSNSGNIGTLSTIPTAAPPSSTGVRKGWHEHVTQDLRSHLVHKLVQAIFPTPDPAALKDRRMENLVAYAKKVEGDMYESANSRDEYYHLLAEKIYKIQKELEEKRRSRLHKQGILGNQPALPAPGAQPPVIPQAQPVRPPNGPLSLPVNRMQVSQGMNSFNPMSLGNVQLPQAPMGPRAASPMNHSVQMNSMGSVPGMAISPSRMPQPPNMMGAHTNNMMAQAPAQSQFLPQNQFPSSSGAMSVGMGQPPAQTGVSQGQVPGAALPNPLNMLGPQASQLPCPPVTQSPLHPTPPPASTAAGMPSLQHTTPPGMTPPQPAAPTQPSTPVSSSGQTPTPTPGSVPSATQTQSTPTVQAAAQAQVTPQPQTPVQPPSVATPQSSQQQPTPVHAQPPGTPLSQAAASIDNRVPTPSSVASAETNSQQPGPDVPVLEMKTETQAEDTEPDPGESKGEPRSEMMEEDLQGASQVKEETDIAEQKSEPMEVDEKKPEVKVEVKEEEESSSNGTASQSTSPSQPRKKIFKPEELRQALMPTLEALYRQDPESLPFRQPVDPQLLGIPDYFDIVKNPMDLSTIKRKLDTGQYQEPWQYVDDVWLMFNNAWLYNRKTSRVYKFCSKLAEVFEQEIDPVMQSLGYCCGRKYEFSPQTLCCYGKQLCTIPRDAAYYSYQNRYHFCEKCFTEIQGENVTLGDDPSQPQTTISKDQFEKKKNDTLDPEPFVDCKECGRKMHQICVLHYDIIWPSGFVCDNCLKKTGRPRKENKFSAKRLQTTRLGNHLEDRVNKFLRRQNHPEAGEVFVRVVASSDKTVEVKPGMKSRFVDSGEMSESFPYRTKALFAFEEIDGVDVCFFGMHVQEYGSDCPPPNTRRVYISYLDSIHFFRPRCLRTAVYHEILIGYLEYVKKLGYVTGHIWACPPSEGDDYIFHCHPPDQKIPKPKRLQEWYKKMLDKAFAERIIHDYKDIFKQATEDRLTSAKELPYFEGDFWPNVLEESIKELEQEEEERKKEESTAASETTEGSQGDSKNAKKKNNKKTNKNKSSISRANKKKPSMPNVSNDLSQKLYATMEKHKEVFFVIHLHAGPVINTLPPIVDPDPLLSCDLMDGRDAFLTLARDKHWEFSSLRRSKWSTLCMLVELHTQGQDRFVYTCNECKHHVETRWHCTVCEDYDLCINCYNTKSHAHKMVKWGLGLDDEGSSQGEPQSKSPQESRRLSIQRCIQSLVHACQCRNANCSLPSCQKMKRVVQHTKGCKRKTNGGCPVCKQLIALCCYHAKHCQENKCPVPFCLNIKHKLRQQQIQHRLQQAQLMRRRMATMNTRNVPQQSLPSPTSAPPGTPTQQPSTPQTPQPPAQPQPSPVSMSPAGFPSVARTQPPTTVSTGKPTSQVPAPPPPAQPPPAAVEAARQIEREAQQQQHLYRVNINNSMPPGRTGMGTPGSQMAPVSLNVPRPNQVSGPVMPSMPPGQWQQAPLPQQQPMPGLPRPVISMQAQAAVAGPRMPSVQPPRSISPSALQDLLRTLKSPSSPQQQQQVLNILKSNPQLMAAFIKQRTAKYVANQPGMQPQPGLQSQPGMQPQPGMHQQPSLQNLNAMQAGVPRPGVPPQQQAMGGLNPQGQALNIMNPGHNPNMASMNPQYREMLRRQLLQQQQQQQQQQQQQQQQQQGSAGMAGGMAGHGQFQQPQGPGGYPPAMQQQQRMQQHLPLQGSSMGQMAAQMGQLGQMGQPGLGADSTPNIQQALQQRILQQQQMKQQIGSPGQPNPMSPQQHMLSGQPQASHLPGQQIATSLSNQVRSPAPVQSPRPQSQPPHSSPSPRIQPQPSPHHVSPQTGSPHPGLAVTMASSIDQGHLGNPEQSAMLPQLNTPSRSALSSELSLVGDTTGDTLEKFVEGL
Chain of Histone acetyltransferase KAT2B (Q92831 whole entry): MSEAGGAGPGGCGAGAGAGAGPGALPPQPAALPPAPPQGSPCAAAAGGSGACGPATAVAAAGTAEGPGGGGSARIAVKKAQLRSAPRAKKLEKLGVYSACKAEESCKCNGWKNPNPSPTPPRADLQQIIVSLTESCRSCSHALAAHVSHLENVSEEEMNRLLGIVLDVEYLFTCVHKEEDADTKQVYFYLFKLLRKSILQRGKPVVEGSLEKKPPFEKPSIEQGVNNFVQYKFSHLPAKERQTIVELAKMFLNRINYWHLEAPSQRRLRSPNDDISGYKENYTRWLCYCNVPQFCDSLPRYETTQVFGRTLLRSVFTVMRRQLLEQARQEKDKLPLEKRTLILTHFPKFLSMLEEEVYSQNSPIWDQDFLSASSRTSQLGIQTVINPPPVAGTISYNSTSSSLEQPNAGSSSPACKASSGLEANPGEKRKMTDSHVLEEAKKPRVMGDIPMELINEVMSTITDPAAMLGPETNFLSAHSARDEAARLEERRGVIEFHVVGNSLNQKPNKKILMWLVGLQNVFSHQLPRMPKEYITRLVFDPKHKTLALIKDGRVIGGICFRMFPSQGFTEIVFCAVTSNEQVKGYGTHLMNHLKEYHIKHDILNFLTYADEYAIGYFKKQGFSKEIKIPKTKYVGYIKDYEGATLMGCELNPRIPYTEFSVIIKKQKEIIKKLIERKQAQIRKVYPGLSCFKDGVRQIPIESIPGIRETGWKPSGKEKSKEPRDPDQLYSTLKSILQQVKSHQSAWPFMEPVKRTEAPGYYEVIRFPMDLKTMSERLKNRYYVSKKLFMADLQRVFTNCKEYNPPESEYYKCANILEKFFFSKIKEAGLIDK

As for `Cc1noc2c1-c1ccccc1C(c1ccc(Cl)cc1)=N[C@H]2CC(N)=O` [PELABRESIB], the result in data set [1] was Active. For the same molecule, in data set [2], the inhibition in vivo at 30 mg/kg is 41%. In addition, the inhibition entry in data set [3] was “Active”. The IC50 in data set [4] is > 20 µM; in data set [6], > 20 µM; in data set [9] it was > 80 µM; in data set [12], > 20 µM. The values for the Cmax in [5] and in data set [8] were 5.9 µM and 1.8 µM, respectively. Besides, the inhibition entry in [7] was “inactive”. The molecule further had a half-life in [10] of 23 h. Moreover, in [11], the Activity result is given as “Toxic”. This molecule returned a fAUC in data set [13] of 1.1 µM·h.

The record behind these values is ChEMBL document CHEMBL5252513, “Identification of a Benzoisoxazoloazepine Inhibitor (CPI-0610) of the Bromodomain and Extra-Terminal (BET) Family as a Candidate for Human Clinical Trials” (J Med Chem, 2016).
